In article PMC9041111 (RSC Advances, 2021):

Legend:
KCa3.1 channel = KCa3.1 channel (Homo sapiens, UniProt O15554); assay: whole-cell patch clamp on A549-3R cells, 1-EBIO activated KCa3.1 current; format: cell-based
[1] = in vitro metabolism with mouse liver microsomes and NADPH, LC-MS/MS; format: in vitro ADME; settings: mouse liver microsomes, NADPH, 37 °C, 90 min
Summary of the method: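 The non-radioactive fluorinated reference compound was incubated with mouse liver microsomes and NADPH at 37 °C for 90 min. The reaction was stopped with CH3CN/CH3OH (1:1), cooled and centrifuged to remove protein. The supernatant was analysed by ESI LC-MS/MS (qToF). The metabolite was assigned from the accurate m/z of the [M + H]+ ion against the calculated exact mass.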

[2] = chemical stability under 18F-labelling conditions; format: physicochemical; settings: 10 min, DMF

Sequence of KCa3.1 channel (O15554 whole entry): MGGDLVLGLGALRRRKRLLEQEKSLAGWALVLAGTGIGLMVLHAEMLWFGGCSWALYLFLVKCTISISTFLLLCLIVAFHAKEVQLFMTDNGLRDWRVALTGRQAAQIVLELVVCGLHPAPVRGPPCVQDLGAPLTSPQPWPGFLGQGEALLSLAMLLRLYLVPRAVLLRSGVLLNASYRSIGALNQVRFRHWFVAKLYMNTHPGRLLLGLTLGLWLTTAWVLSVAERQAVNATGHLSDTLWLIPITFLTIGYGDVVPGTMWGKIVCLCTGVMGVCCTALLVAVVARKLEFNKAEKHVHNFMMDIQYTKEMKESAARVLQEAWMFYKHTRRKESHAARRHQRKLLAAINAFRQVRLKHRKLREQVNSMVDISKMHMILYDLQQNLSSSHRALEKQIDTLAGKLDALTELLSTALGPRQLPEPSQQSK

CCn1c(=O)[nH]c2ccccc21 [1-EBIO, 1-ethyl-2-benzimidazolone]
effect on current (current density) in patch clamp (KCa3.1 channel; 1-EBIO 50 μM, applied 2-5 min, n = 5): increased outward current

NC(=O)C(c1ccccc1)(c1ccc(F)cc1)c1ccc(OCCF)cc1 (centres unmarked) [compound 28]
main metabolite [1]: phenol 9 | effect on 1-EBIO activated KCa3.1 mediated current (KCa3.1 channel; 28 at 10 μM after 1-EBIO 50 μM, n = 5): reduced ionic current

NC(=O)C(c1ccccc1)(c1ccc(F)cc1)c1ccc(F)cc1 [senicapoc]
Stability (TLC) ([2]; (NH4)2C2O4 (5 eq.), 90 °C): Stable | Stability (TLC) ([2]; (NH4)2C2O4 (5 eq.), 110 °C): Stable | Stability (TLC) ([2]; (NH4)2C2O4 (5 eq.), 130 °C): Stable | Stability (TLC) ([2]; K2CO3 (5 eq.), 90 °C): Partial decomposition | Stability (TLC) ([2]; K2CO3 (5 eq.), 110 °C): Partial decomposition | Stability (TLC) ([2]; K2CO3 (5 eq.), 130 °C): Complete decomposition | Stability (TLC) ([2]; TBAF (5 eq.), 90 °C): Complete decomposition | Stability (TLC) ([2]; TBAF (5 eq.), 110 °C): Complete decomposition | Stability (TLC) ([2]; TBAF (5 eq.), 130 °C): Complete decomposition | Stability (TLC) ([2]; no base, 130 °C): Stable | effect on 1-EBIO activated KCa3.1 mediated current (KCa3.1 channel; senicapoc 1 μM, applied consecutively after 28, n = 5): complete inhibition
